Measurements as given in ChEMBL document CHEMBL5653631, “A Potent and Selective ULK1 Inhibitor Suppresses Autophagy and Sensitizes Cancer Cells to Nutrient Stress” (iScience, 2018).
One block for each molecule: values may come before it.

How the values were obtained:
[1] = target: Dual specificity protein kinase CLK1 (Homo sapiens) (UniProt P49759); assay: Inhibition of human recombinant CLK1 at 500 nM in presence of ATP by radiometric assay relative to control
[2] = target: Platelet-derived growth factor receptor beta (Homo sapiens) (UniProt P09619); assay: Inhibition of human recombinant PDGFRb at 500 nM in presence of ATP by radiometric assay relative to control
[3] = target: T1, Serine/threonine-protein kinase TAO3 (Homo sapiens) (UniProt Q9H2K8); assay: Inhibition of human recombinant TAO3 at 500 nM in presence of ATP by radiometric assay relative to control
T1 sequence (whole entry): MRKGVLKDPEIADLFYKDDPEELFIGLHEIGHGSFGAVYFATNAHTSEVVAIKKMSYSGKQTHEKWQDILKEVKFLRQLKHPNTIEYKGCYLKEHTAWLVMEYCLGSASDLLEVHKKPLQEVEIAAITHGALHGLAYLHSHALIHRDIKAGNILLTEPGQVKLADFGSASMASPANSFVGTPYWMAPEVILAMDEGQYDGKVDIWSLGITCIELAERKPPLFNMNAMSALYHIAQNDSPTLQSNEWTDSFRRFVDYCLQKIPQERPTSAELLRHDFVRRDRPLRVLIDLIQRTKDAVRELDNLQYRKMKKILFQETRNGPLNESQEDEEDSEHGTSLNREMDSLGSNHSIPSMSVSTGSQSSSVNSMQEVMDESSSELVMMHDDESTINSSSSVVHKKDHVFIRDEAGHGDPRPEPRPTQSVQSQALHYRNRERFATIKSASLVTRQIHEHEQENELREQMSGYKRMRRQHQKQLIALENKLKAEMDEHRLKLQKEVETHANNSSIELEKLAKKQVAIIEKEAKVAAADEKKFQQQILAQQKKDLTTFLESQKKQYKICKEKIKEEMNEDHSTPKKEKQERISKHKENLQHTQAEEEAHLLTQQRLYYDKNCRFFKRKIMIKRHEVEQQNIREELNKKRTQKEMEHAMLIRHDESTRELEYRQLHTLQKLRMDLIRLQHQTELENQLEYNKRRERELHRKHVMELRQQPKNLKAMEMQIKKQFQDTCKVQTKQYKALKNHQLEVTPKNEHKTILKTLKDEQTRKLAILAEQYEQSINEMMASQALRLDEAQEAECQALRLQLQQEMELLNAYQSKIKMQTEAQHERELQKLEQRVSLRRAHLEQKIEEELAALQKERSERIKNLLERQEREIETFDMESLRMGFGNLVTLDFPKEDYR

[4] = target: T2, Aurora kinase A (Homo sapiens) (UniProt O14965); assay: Inhibition of human recombinant AurA at 500 nM related to control ULK1
T2 sequence (whole entry): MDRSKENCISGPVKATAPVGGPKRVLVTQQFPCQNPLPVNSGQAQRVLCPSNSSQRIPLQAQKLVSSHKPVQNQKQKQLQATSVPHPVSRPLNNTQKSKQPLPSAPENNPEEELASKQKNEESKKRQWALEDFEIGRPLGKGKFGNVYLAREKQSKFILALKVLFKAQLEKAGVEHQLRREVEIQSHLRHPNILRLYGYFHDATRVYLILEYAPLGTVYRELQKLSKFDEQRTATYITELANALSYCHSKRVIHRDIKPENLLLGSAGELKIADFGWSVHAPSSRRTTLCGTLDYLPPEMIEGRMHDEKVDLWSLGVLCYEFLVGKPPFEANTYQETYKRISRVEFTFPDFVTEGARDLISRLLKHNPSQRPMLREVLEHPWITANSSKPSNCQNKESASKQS
Procedure, shortened: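 Panel of 327 recombinant human kinases, each assayed in vitro by radiometric activity assay in duplicate at a single inhibitor concentration per compound, chosen with reference to its ULK1 inhibition. Activity remaining was expressed as percent of vehicle control, and percent inhibition was calculated as 100 minus percent activity remaining.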

[5] = target: Serine/threonine-protein kinase mTOR (Homo sapiens) (UniProt P42345); assay: Inhibition of human recombinant FRAP at 15 nM in presence of ATP by radiometric assay relative to control
[6] = target: T3, Serine/threonine-protein kinase Chk1 (Homo sapiens) (UniProt O14757); assay: Inhibition of human recombinant CHK1 at 40 nM related to control ULK1
T3 sequence (whole entry): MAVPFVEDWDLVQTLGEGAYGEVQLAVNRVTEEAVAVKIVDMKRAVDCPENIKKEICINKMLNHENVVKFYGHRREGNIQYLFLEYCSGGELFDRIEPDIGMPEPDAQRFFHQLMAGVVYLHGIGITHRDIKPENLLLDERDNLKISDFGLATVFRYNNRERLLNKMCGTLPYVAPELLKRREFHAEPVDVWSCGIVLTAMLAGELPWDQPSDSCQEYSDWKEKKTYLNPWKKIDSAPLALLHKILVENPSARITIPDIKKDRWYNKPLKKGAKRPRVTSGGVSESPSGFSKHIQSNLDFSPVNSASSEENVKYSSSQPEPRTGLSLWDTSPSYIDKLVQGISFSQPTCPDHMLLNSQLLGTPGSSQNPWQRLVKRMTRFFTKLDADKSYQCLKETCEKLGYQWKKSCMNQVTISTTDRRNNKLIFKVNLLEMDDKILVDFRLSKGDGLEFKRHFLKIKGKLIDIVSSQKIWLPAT

[7] = target: Glycogen synthase kinase-3 alpha (Homo sapiens) (UniProt P49840); assay: Inhibition of human recombinant GSK3A at 40 nM related to control ULK1
[8] = target: T4, MAP kinase-activated protein kinase 5 (Homo sapiens) (UniProt Q8IW41); assay: Inhibition of human recombinant MAPKAPK5 at 40 nM related to control ULK1
T4 sequence (whole entry): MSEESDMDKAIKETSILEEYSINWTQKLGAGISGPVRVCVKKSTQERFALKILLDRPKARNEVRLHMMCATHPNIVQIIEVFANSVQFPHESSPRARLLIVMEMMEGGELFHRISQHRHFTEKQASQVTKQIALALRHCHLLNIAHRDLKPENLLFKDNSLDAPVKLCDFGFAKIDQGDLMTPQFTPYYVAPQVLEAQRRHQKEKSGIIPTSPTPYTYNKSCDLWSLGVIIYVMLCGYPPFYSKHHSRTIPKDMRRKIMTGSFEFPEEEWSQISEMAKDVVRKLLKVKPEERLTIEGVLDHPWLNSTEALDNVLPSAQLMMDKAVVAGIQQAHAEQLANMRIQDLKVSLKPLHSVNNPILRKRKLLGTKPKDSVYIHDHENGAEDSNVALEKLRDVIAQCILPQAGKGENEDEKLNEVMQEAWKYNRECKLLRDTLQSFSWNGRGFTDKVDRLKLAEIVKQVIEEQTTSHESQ

Glycogen synthase kinase-3 alpha (Homo sapiens), sequence (P49840 2-483 limits assumed): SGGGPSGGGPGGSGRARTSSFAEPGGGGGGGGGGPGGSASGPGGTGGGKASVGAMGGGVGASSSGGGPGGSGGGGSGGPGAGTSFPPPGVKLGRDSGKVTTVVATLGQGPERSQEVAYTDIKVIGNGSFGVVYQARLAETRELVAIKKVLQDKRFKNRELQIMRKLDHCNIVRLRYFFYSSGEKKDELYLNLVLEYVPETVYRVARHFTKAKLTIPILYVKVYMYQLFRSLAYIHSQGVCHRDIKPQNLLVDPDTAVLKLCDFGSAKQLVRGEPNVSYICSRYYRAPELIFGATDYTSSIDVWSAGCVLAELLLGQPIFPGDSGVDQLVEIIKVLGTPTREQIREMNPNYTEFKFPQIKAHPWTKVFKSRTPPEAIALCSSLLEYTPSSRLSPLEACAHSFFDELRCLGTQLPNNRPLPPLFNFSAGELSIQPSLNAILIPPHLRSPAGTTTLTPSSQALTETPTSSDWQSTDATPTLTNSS
Platelet-derived growth factor receptor beta (Homo sapiens), sequence (P09619 whole entry): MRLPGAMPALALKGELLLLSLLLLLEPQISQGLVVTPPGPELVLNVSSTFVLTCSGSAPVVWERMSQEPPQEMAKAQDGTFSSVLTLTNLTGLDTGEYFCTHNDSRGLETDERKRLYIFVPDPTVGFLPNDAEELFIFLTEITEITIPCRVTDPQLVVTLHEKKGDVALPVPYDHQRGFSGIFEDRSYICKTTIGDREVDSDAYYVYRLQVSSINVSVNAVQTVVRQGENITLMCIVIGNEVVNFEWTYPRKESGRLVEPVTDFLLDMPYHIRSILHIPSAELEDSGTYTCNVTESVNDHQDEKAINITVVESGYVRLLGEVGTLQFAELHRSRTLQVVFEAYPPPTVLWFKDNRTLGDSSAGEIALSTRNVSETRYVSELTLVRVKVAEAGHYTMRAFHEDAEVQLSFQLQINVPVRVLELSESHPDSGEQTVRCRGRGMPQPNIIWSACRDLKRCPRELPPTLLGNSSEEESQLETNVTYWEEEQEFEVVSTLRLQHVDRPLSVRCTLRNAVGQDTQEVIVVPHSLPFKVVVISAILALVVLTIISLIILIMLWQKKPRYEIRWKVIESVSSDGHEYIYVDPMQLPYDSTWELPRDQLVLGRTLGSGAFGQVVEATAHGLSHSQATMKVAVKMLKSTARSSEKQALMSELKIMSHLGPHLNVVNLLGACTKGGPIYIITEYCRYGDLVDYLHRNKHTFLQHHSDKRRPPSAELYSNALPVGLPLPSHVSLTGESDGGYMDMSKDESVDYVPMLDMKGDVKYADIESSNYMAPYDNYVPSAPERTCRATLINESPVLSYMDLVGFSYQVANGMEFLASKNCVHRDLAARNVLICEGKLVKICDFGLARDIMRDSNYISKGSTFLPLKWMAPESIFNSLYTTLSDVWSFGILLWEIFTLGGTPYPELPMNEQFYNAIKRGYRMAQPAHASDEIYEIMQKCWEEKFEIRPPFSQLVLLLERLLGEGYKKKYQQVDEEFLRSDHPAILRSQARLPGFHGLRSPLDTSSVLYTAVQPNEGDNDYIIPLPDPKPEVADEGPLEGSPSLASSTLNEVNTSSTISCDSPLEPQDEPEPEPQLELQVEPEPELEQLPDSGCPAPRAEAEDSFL
Dual specificity protein kinase CLK1 (Homo sapiens), sequence (P49759 whole entry, looked up): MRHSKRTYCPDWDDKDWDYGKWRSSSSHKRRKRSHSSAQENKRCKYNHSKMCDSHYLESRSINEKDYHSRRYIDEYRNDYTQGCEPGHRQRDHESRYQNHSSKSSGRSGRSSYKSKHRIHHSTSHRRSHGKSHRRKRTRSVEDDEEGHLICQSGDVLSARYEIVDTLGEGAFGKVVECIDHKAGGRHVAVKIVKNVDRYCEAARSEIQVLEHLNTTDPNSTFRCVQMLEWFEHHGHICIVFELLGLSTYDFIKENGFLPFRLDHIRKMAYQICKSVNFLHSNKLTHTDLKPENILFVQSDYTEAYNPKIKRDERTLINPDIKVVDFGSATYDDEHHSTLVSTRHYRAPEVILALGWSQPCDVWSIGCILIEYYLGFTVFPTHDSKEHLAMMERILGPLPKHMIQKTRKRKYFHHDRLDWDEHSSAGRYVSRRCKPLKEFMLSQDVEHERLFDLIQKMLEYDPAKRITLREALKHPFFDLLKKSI

- inhibition [1]: 5%
- inhibition [2]: 0%
- inhibition [3]: 0%
- fold change (FC) [4]: 1.08
Compound: CNC(=O)c1ccccc1Oc1nc(Nc2cc(OC)c(OC)c(OC)c2)ncc1Br

- inhibition [5]: 0%
Compound: CC(C)[C@H](NC(=O)c1cc(-c2cnn3cc(-c4ccc(OCCN5CCCCC5)cc4)cnc23)cs1)C(F)(F)F

- fold change (FC) [6]: 0
- fold change (FC) [7]: 0
- fold change (FC) [8]: 0
Compound: O=C(N[C@@H](C1CC1)C(F)(F)F)c1cc(-c2cnn3cc(-c4ccc(F)cc4)cnc23)cs1
